In assay [1] the target is GABA-A receptor; anion channel. Nature of the assay: Displacement of […]-tert-butylbicyclophosphorothionate (TBPS) from Gamma-aminobutyric acid A (GABA-A) receptor of rat brain membranes. Type of assay: cell membranes, Membrane. The method in brief:
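Noncompetitive displacement of [35S]TBPS from the picrotoxin site in rat brain membranes. Full concentration-response curves were fitted for IC50. Data come from duplicate experiments, each run in triplicate, with mean ± SEM reported. Hill coefficients are given.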

For assay [2], the target named is T1, GABA-A receptor; alpha-1/beta-2/gamma-2 (Rattus norvegicus) (UniProt P18508+P62813+P63138). The experiment in a line: Electrophysiological effect on rat alpha-1-beta-2-gamma-2 GABA-A receptor subunits expressed in xenopus laevis oocytes at 10 uM. The class given is functional, cell-based. The settings on record: Oocyte. The method in brief: (§1)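 Oocytes express rat α1β2γ2 GABAA receptors. The control response uses 2 μM GABA. Steroid is co-applied at 0.1, 1 or 10 μM. The value is the ratio of current with steroid to current without it. N = 3–6 (12 for one reference steroid), mean ± SEM. These are not full concentration-response curves.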

Assay [3] concerns the target T1, GABA-A receptor; alpha-1/beta-2/gamma-2 (Rattus norvegicus). Nature of the assay: Electrophysiological effect on rat alpha-1-beta-2-gamma-2 GABA-A receptor subunits expressed in xenopus laevis oocytes at 10 uM in the absence of GABA. The class given is functional, cell-based. The settings on record: Oocyte. The essentials:
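Rat α1β2γ2 GABAA receptors are expressed in Xenopus oocytes. Steroid at 10 μM is applied alone, without GABA, and the directly gated current is measured. The value is the ratio of steroid-only current to the 2 μM GABA control current. N = 3–6 (12 for one reference steroid), mean ± SEM.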

Assay [4] shares this target. Nature of the assay: Electrophysiological effect on rat alpha-1-beta-2-gamma-2 GABA-A receptor subunits expressed in xenopus laevis oocytes at 1 uM. Type of assay: functional, cell-based. The conditions noted are these: Oocyte. The method in brief: as §1
Assay [5] has the same target. Nature of the assay: Electrophysiological effect on rat alpha-1-beta-2-gamma-2 GABA-A receptor subunits expressed in xenopus laevis oocytes at 0.1 uM. Type of assay: functional, cell-based. The conditions noted are these: Oocyte. The method in brief:
as §1

Among the data in ChEMBL document CHEMBL1133108, “Neurosteroid analogues. 8. Structure-activity studies of N-acylated 17a-aza-D-homosteroid analogues of the anesthetic steroids (3alpha, 5alpha)- and (3alpha,5beta)-3-hydroxypregnan-20-one” (J Med Chem, 2000) are IC50 and Activity values, retold here.

`C[C@]12CCC3C(CC[C@H]4C[C@H](O)CC[C@]34C)C1CCCN2C(=O)C(F)(F)F` (some centres undefined) had an IC50 in assay [1] of 430 nM. Further, the Activity in assay [2] came to 10.1; in assay [3], 0.5; in assay [4], 1.91; in assay [5] it was 1.11.

Regarding `C[C@]12CCC3C(CC[C@@H]4C[C@H](O)CC[C@]34C)C1CCCN2C(=O)CO` (some centres undefined), the IC50 in assay [1] stood at 930 nM. For the same compound, the Activity in assay [2] worked out at 3.87; in assay [3] it was 0.1; in assay [4], 1.57; in assay [5], 1.36.

The compound `CC(=O)[C@H]1CC[C@H]2[C@@H]3CC[C@H]4C[C@H](O)CC[C@]4(C)[C@H]3CC[C@]12C` [BREXANOLONE] showed an IC50 in assay [1] of 74 nM. The Activity in assay [2] came to 9.65; in assay [3], 0.37; in assay [4], 3.89; in assay [5], 1.26.

The compound `CC(=O)N1CCCC2C3CC[C@H]4C[C@H](O)CC[C@]4(C)C3CC[C@@]21C` (some centres undefined) returned a half-inhibitory concentration (IC50) in assay [1] of 200 nM. In addition, the Activity in assay [2] is 3.74; in assay [3], 0.05; in assay [4], 1.66; in assay [5], 1.21.

Regarding `C[C@]12CC[C@@H](O)C[C@H]1CC[C@@H]1[C@@H]2CC[C@]2(C)[C@@H](C(=O)CO)CC[C@@H]12`, in assay [1], the half-maximal inhibitory concentration (IC50) stood at 120 nM. In addition, the Activity in assay [2] was 5.43; in assay [3] it was 0.19; in assay [4], 2.37; in assay [5] it was 1.21.

In turn, `C[C@@]1(O)CC[C@]2(C)C3CC[C@@]4(C)C(CCCN4C(=O)CO)C3CC[C@H]2C1` (some centres undefined) registered an IC50 in assay [1] of 550 nM. Also, the Activity in assay [2] stood at 6.5; in assay [3], 0.2; in assay [4], 1.22; in assay [5], 1.

As to `CC(=O)N1CCCC2C3CC[C@@H]4C[C@H](O)CC[C@]4(C)C3CC[C@@]21C` (some centres undefined), the Activity in assay [2] came out at 1.18; in assay [3], 0.01; in assay [4], 1.04; in assay [5], 1.37.

Compound `C[C@]12CCC3C(CC[C@H]4C[C@H](O)CC[C@]34C)C1CCCN2C(=O)CO` (some centres undefined) had an IC50 in assay [1] of 45 nM. The Activity in assay [2] came to 8.09; in assay [3], 0.49; in assay [4] it was 1.73; in assay [5] it was 1.17.

`CC(=O)N1CCCC2C3CC[C@H]4C[C@](C)(O)CC[C@]4(C)C3CC[C@@]21C` (some centres undefined) had an IC50 in assay [1] of 2610 nM. The Activity in assay [2] was determined as 1.99; in assay [3], 0.05; in assay [4] it was 1.04; in assay [5], 0.96.

In turn, `C[C@]12CCC3C(CC[C@@H]4C[C@H](O)CC[C@]34C)C1CCCN2C(=O)C(F)(F)F` (some centres undefined) registered an IC50 in assay [1] of 6220 nM. Moreover, the Activity was 1.12 in assay [2], 0.02 in assay [3], 0.96 in assay [4] and 0.98 in assay [5].

`C[C@]12CC[C@@H](O)C[C@@H]1CC[C@@H]1[C@@H]2CC[C@]2(C)[C@@H](C(=O)CO)CC[C@@H]12` registered an IC50 in assay [1] of 39 nM. The Activity in assay [2] stood at 11.8; in assay [3], 1.67; in assay [4], 4.55; in assay [5], 1.3.

`CC(=O)[C@H]1CC[C@H]2[C@@H]3CC[C@@H]4C[C@H](O)CC[C@]4(C)[C@H]3CC[C@]12C` [ELTANOLONE] displayed an IC50 in assay [1] of 71 nM. The Activity in assay [2] stood at 4.3; in assay [3], 0.01; in assay [4], 1.92; in assay [5] it was 0.97.
